# Only some compounds are listed: those with a hit (about 2.3% of all), similar ones and a draw of the others.
# TRPC6 inhibitor: mouse TRPC6 channel inhibitors, primary screen, cell-based, HEK293, membrane potential dye. 1.1% of 310,000 active. ACh-evoked depolarization; active compounds read low. Short transient receptor potential channel 6 (Mus musculus), Q61143. B-score at 10 µM;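 active = B-score under library mean minus 3 SD, initial fluorescence not abnormally high, positive integrated signal ratio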;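 also: B-score derived from integrated fluorescence ratio over the kinetic read; more negative B-score means stronger inhibition of depolarization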
# TRPC4 potent: positive allosteric modulators of TRPC4, primary screen, cell-based, mouse TRPC4beta, HEK293 mu-opioid, Fluo-4 calcium; B-score at 10 µM; 0.42% of 310,000 active; DAMGO EC20, Fluo-4 Ca2+ flux; active compounds read high;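 active = B-score of calcium response area above 5 SD of library B-scores, with initial fluorescence ratio within 5 SD of library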;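 also: B-score of integrated fluorescence ratio over time as area under calcium response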
# Target sequence (Q9QUQ5 whole entry, looked up): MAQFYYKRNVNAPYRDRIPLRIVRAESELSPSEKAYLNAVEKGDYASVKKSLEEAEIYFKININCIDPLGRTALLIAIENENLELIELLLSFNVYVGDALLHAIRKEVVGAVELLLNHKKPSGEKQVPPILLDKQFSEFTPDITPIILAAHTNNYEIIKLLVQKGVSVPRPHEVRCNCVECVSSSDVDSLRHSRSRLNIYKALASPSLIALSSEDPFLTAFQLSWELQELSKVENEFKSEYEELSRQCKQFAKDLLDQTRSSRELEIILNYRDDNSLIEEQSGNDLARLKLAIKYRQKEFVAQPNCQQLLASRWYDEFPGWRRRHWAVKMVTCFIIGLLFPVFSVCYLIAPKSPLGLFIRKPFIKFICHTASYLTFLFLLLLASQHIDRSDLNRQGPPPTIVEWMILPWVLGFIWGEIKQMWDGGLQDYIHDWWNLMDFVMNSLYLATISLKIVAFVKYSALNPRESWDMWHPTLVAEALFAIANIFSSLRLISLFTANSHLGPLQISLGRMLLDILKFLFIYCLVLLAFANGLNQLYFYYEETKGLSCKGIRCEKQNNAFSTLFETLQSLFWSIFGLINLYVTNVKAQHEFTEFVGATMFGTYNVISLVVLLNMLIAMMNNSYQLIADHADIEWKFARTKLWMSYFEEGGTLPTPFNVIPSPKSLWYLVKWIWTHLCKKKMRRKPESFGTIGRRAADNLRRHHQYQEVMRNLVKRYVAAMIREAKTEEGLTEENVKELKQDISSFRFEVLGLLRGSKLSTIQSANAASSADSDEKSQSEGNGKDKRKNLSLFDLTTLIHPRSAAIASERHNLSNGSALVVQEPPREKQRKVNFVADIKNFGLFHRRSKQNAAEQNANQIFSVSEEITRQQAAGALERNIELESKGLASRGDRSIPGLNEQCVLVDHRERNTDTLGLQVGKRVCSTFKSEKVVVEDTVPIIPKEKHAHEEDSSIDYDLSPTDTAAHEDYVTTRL
# TRPC4 inh: inhibitors of mouse TRPC4 channel, primary screen, Fluo4 calcium, HEK293 TRPC4beta/mu-opioid cells. 0.39% of 300,000 active. AID 2247, 2010. DAMGO-evoked Fluo4 calcium flux; active compounds read low. B-score at 10 µM;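 active = B-score over 3 SD under the library average, no early fluorescence shift, positive overall ratio signal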
#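 Assay system: HEK293 cells with stable TRPC4beta plus mu-opioid receptor expression. Dosing: single dose. Measured by: Fluo4 Ca2+ flux fluorescence. Also added: DAMGO in two steps, submaximal then maximal. Read-out: B score from integrated Fluo4 fluorescence ratio.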
# TRPC6 activator: mouse TRPC6 channel activators, primary screen, cell-based, HEK293, membrane potential dye. B-score at 10 µM. HEK293-TRPC6 membrane potential dye fluorescence; active compounds read high. 0.13% of 310,000 active. Short transient receptor potential channel 6 (Mus musculus), Q61143. AID 2550, 2010;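 active = B-score of the integrated fluorescence ratio above library mean plus 3 SD, and starting fluorescence ratio within library mean plus 5 SD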;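 also: higher score means more depolarization so channel activation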
# TRPC4 agonist: activators of mouse TRPC4 channel, primary screen, Fluo4 calcium, HEK293 TRPC4beta/mu-opioid cells | Short transient receptor potential channel 4 (Mus musculus), Q9QUQ5 | Fluo4 calcium fluorescence; active compounds read high | B-score at 10 µM | 0.49% of 310,000 active;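 active = B-score above 5 SD of library B-scores, and initial fluorescence ratio not above library mean plus 5 SD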;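 also: positive B-score marks a calcium rise read as TRPC4 activation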
#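 Incubation: 45 min room-temperature Fluo4 loading, 110 s read / System: HEK293 cells stably co-expressing mouse TRPC4beta and mu-opioid receptor / Signal: Fluo4 fluorescence, kinetic / Control set: buffer (low) and maximal DAMGO (high) / Measure: integrated baseline-normalised fluorescence ratio, converted to per-well B score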
# Numbers without * were called inactive; i = inactive.
SMILES,TRPC6 inhibitor,TRPC4 potent,TRPC4 inh,TRPC6 activator,TRPC4 agonist
CCCCN(CC)CCCNC(=O)c1ccc(CS(=O)(=O)c2c(Cl)cccc2Cl)o1,i,i,i,i,62*
CCOc1ccccc1CN1CCNC(=O)C1CC(=O)NCCC1=CCCCC1 (configuration not stated),i,i,i,i,i
COc1ccccc1N(C(=O)c1snc(C(N)=O)c1N)C(C(=O)NCc1ccccc1)c1ccc(O)cc1 (configuration not stated),i,i,-8*,i,i
COc1ccccc1CC(Cc1nc2ccccc2[nH]1)c1nc2ccccc2[nH]1 (configuration not stated),i,i,-6*,i,i
CCCCn1c(SCC(=O)NCc2ccc(OC)c(C(=O)O)c2)nc2cc(S(N)(=O)=O)ccc21,i,i,i,i,i
NC(=S)N/N=C1/CCSc2ccc3ccccc3c21,i,17*,i,i,i
Cc1ccc(C2(O)CN(c3ccccc3)C3=[N+]2CCS3)cc1 (configuration not stated),i,i,-7*,i,43*
Cc1ccccc1N(C(=O)c1snc(C(N)=O)c1N)C(C)C(=O)NC1CCCCC1 (configuration not stated),i,i,-6*,i,i
CCOC(=O)C1CCCN(C(c2ccccn2)c2c(C)[nH]c3ccccc23)C1 (configuration not stated),i,i,i,i,148*
Cc1ccccc1CC(=O)Nc1sc(C(C)C)cc1C(=O)N1CCOCC1,i,i,i,i,i
CC(C)CN1CCC(=O)N([C@H](CSc2ccc(Br)cc2)Cc2ccccc2)CC1,i,i,i,i,i
NC1=NC[C@H](CC2CCCCC2)N1CCc1cc(C(F)(F)F)cc(C(F)(F)F)c1,i,i,i,i,67*
Cc1cccn2c(=O)c3cc(S(=O)(=O)c4ccc(F)cc4)c(=N)n(Cc4ccco4)c3nc12,i,i,i,i,i
Fc1cccc(Cl)c1CNCc1cccnc1,i,i,i,i,i
O=C(Nc1cc(C(F)(F)F)ccc1Cl)c1ccncc1,i,i,i,i,i
O=C(N/N=C\c1ccc[nH]1)C1COc2ccccc2O1 (configuration not stated),i,i,i,i,51*
CCCC(C(=O)Nc1ccncc1)c1ccccc1 (configuration not stated),i,i,i,i,i
N#Cc1ccc(OCC(O)CN2CCN(c3ncc(C(F)(F)F)cc3Cl)CC2)cc1 (configuration not stated),i,25*,i,i,i
CC(C)(C)c1ccc(C(=O)NC(=S)NNC(=O)c2cccs2)cc1,i,i,i,i,339*
COc1ccc(CCN(C)CCCN2CC(c3ccccc3)CC2=O)cc1OC (configuration not stated),i,i,i,i,i
COc1ccc(C(=O)Nc2ccccc2N2CCN(C(=O)c3ccccc3)CC2)cc1Br,i,i,-6*,i,i
CN(C)CCN(C(=O)c1cccc(Cl)c1)c1nc2c(Cl)cccc2s1,i,11*,i,i,i
O=C(O)/C=C\C(=O)Nc1ccc(N2CCN(c3ccc(Cl)cc3)CC2)cc1,i,i,i,i,i
O=C(NCCn1cccn1)C1CCC(=O)N(CCc2ccccc2)C1 (configuration not stated),i,i,i,i,i
N#Cc1ccc(OCC(O)CN2CCN(CC(O)COc3ccc(C#N)cc3)CC2)cc1 (configuration not stated),i,i,i,i,i
SMILES,TRPC6 inhibitor,TRPC4 potent,TRPC4 inh,TRPC6 activator,TRPC4 agonist
COc1cc(/C=C/c2ccc3c([N+](=O)[O-])cccc3n2)ccc1OCC(=O)O,i,i,i,i,i
Cc1ccc(C)c(NS(=O)(=O)c2ccccc2C)c1,i,i,i,i,i
CC(C)c1ccc(O)c(C(=O)c2cnn(-c3ccccc3)c2)c1,i,i,i,i,i
O=[N+]([O-])c1cc(C(F)(F)F)cc([N+](=O)[O-])c1NCCNC(=S)Nc1cccc(F)c1,i,i,i,i,i
COc1ccc(C(=O)NCC(c2ccc3c(c2)OCO3)N2CCN(c3ccc(OC)cc3)CC2)cc1 (configuration not stated),i,i,i,i,i
Cc1ccc2c(c1)C1C=CCC1C(C(=O)NCCCN1CCOCC1)N2 (configuration not stated),i,i,i,i,i
O=C(NCC(c1cccs1)N1CCOCC1)c1ccc(Cl)c([N+](=O)[O-])c1 (configuration not stated),i,i,i,i,90*
O=C(N/N=C/c1cc2c(cc1Br)OCO2)c1cc2ccccc2o1,i,i,-7*,i,i
CC(C)(C)C1CCc2c(sc(NC(=O)C3CC=CCC3C(=O)O)c2C#N)C1 (configuration not stated),i,i,-6*,i,i
O=C(NC(=S)NNC(=O)c1cccs1)c1ccccc1,i,i,i,i,82*
N#Cc1c2n(c(=S)n(-c3ccccn3)c1=O)CCCCC2,i,i,i,i,i
Cc1ccc(-c2csc3ncnc(NCCN4CCOCC4)c23)cc1,i,i,-6*,i,i

# High-throughput results (PubChem)
